# Experimental data from ChEMBL document CHEMBL3102734, “Inhibition of LOX by flavonoids: a structure-activity relationship study” (Eur J Med Chem, 2014).
# Activity calls are given as the source filed them. The calls are words filed in the database; no cut-off is given here.
# T1: Seed linoleate 13S-lipoxygenase-1 (Glycine max, UniProt P08170)
# T1 sequence (P08170 whole entry): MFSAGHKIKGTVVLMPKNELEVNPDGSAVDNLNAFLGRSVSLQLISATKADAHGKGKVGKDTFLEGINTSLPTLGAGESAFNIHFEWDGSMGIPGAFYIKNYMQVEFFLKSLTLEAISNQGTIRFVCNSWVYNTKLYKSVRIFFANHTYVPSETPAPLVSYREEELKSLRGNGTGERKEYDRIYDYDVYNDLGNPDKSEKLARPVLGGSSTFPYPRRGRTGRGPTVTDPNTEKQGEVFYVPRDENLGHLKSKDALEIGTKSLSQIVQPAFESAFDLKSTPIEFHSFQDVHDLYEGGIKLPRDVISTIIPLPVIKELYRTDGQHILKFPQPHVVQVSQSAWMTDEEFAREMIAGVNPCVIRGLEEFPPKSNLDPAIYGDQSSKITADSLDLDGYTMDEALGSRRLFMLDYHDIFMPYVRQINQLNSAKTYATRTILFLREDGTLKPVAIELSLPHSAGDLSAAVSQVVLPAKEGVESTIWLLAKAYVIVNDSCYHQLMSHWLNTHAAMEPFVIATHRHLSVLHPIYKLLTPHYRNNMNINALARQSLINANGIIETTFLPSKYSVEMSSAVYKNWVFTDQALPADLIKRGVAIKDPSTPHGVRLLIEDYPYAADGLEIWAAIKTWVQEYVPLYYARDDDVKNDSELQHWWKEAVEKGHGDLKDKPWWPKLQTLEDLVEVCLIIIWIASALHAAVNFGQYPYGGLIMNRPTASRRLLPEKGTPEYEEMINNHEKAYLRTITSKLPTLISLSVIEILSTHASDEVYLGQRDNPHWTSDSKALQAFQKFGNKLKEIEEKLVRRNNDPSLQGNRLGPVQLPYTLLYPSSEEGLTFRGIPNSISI
# T2: Polyunsaturated fatty acid 5-lipoxygenase (Homo sapiens) (UniProt P09917)
# T2 sequence (whole entry): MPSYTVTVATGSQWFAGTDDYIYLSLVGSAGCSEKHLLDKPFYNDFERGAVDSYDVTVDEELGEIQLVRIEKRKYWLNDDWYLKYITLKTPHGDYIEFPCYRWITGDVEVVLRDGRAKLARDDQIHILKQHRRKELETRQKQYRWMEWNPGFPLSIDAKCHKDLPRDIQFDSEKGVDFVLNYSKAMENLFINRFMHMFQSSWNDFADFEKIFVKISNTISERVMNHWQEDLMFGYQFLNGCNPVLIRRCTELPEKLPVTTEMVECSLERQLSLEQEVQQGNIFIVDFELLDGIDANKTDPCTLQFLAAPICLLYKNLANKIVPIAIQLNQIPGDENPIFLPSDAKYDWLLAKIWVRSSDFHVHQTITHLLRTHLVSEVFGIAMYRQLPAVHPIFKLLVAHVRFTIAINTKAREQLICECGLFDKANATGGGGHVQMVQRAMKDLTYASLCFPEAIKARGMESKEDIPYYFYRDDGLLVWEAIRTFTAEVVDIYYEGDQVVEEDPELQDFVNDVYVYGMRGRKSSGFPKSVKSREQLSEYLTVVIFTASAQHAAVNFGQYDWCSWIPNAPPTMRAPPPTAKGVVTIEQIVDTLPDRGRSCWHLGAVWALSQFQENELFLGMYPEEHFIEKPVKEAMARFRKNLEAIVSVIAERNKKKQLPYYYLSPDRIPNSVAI
# T3: Seed linoleate 13S-lipoxygenase-1 (Glycine max) (UniProt P08170)
# T3 sequence (whole entry): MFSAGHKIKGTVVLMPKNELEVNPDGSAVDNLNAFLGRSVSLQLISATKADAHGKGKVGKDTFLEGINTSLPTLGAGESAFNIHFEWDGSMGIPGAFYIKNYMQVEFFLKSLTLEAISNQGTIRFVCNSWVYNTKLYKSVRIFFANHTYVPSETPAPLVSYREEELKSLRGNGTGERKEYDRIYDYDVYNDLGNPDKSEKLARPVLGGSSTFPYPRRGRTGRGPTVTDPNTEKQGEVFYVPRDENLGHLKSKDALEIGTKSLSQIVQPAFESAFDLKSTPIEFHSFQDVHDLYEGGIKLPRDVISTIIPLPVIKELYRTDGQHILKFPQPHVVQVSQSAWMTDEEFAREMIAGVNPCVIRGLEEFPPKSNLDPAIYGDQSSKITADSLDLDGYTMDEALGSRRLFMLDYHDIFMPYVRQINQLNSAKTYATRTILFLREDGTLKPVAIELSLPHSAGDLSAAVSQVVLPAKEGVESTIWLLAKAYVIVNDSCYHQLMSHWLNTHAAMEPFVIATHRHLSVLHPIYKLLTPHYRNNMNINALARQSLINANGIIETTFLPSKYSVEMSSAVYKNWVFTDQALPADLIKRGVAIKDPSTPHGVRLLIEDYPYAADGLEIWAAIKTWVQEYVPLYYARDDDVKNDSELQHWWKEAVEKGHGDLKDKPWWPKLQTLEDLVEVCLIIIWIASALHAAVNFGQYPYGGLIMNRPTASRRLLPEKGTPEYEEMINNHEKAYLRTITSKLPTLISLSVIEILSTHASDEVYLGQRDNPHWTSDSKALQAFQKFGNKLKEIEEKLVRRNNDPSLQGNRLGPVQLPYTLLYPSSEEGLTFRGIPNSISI
# How the values were obtained:
# [1] = biological target: T1, Seed linoleate 13S-lipoxygenase-1; test: Mixed noncompetitive type inhibition of soybean LOX-1 using linoleic acid as substrate preincubated for 5 mins followed by substrate addition by Lineweaver-Burk plot analysis
# Outline: (§1)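 Soybean LOX-1 (supplied lyophilized) kinetic assay. Enzyme pre-incubated with inhibitor 5 min, then linoleic acid added. Conversion to the cis,trans-hydroperoxide followed at 234 nm at 30 °C with continuous soft shaking. Readings every 30 s for 10 min; rate taken as the 0–3 min slope. Three inhibitor concentrations tested against three substrate concentrations. Inhibition type assigned by nonlinear Michaelis–Menten fitting and Lineweaver–Burk plots. At least four experiments, each in triplicate.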
# [2] = biological target: T2, Polyunsaturated fatty acid 5-lipoxygenase (Homo sapiens); test: Inhibition of 5-LOX-mediated LTB4 production in human neutrophils using arachidonic acid as substrate at 40 uM preincubated for 10 mins followed by substrate addition measured after 8 mins by enzyme immunoassay relative to control
# Outline: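 Isolated human neutrophils held in HBSS on ice; viability checked by trypan blue. Cells at 3.5×10^6 cells/mL equilibrated 10 min at 37 °C. Flavonoids (0.15–40 μM) pre-incubated 10 min, then A23187 (5 μM) plus arachidonic acid (10 μg/mL) added for 8 min. Stopped with cold methanol and centrifuged 13,000 g, 1 min, 4 °C. LTB4 measured by EIA and expressed as % inhibition of control. NDGA (1 μM) positive control. At least three experiments.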
# [3] = biological target: T3, Seed linoleate 13S-lipoxygenase-1 (Glycine max); test: Binding affinity to soybean LOX-1 at 1248 uM by STD-[1H] NMR spectroscopic analysis
# Outline: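 STD-1H NMR at 37 °C, 600 MHz, cryoprobe. Lyophilized soybean LOX-1 in Tris buffer (20 mM Tris, 7 mM (NH4)2SO4, 3.5 mM MgCl2, 0.3 mM DTT in D2O, pH 9.0). Ligand added from a 16.6 mM DMSO-d6 stock. Final concentrations: LOX 4 μM, ligand 1248 μM, ratio 300:1. On-resonance saturation at 1.0 ppm; off-resonance reference at 20000 Hz.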
# [4] = substrate: O=c1cc(-c2ccc(O)c(O)c2)oc2cc(O)ccc12; test: (§2) Activity at soybean LOX-1 using linoleic acid as substrate at 25 uM preincubated for 5 mins followed by substrate addition by Michaelis-Menten plot analysis; conditions: Glycine max; outline: as §1
# [5] = substrate: O=c1cc(-c2ccc(O)c(O)c2)oc2cccc(O)c12; test: as §2; conditions: Glycine max; outline: as §1
# [6] = substrate: O=c1cc(-c2ccc(O)cc2)oc2cc(O)cc(O)c12; test: as §2; conditions: Glycine max; outline: as §1
# [7] = substrate: O=c1cc(-c2ccccc2)oc2cc(O)cc(O)c12; test: as §2; conditions: Glycine max; outline: as §1
# [8] = substrate: O=c1c(O)c(-c2ccc(O)c(O)c2)oc2cc(O)cc(O)c12; test: as §2; conditions: Glycine max; outline: as §1
# [9] = substrate: O=c1cc(-c2ccc(O)c(O)c2)oc2ccccc12; test: as §2; conditions: Glycine max; outline: as §1
# [10] = substrate: O=c1cc(-c2ccc(O)c(O)c2)oc2cc(O)cc(O)c12; test: (§3) Activity at soybean LOX-1 using linoleic acid as substrate at 50 uM preincubated for 5 mins followed by substrate addition by Michaelis-Menten plot analysis; conditions: Glycine max; outline: as §1
# [11] = substrate: O=c1cc(-c2ccc(O)c(O)c2)oc2cccc(O)c12; test: as §3; conditions: Glycine max; outline: as §1
# [12] = substrate: O=c1cc(-c2ccc(O)cc2)oc2cccc(O)c12; test: as §3; conditions: Glycine max; outline: as §1
# [13] = substrate: O=c1cc(-c2cccc(O)c2)oc2cc(O)cc(O)c12; test: as §3; conditions: Glycine max; outline: as §1
# [14] = substrate: O=c1cc(-c2ccc(O)cc2)oc2cc(O)cc(O)c12; test: (§4) Activity at soybean LOX-1 using linoleic acid as substrate at 100 uM preincubated for 5 mins followed by substrate addition by Michaelis-Menten plot analysis; conditions: Glycine max; outline: as §1
# [15] = substrate: O=c1c(O)c(-c2ccc(O)c(O)c2)oc2cc(O)cc(O)c12; test: as §4; conditions: Glycine max; outline: as §1
# [16] = substrate: O=c1cc(-c2cccc(O)c2)oc2cc(O)cc(O)c12; test: as §4; conditions: Glycine max; outline: as §1
# [17] = substrate: O=c1cc(-c2ccc(O)c(O)c2)oc2cc(O)ccc12; test: (§5) Activity at soybean LOX-1 using linoleic acid as substrate at 10 uM preincubated for 5 mins followed by substrate addition by Michaelis-Menten plot analysis; conditions: Glycine max; outline: as §1
# [18] = substrate: O=c1cc(-c2ccc(O)c(O)c2)oc2cc(O)cc(O)c12; test: as §5; conditions: Glycine max; outline: as §1
# [19] = substrate: O=c1cc(-c2ccccc2)oc2cc(O)cc(O)c12; test: as §5; conditions: Glycine max; outline: as §1
# [20] = substrate: O=c1cc(-c2ccc(O)cc2)oc2cccc(O)c12; test: as §5; conditions: Glycine max; outline: as §1
# [21] = substrate: O=c1cc(-c2ccc(O)c(O)c2)oc2ccccc12; test: as §5; conditions: Glycine max; outline: as §1
molecule,measurement,setting,value
O=c1cc(-c2ccc(O)cc2)oc2cc(O)cc(O)c12 [APIGENIN],Ki,[1],178 µM
same,inhibition,[2],< 50%
same,Activity,[3],Active
O=c1cc(-c2ccccc2)oc2cc(O)cc(O)c12 [CHRYSIN],Ki,[1],19.4 µM
same,inhibition,[2],< 50%
same,Activity,[3],Active
O=c1cc(-c2ccc(O)cc2)oc2cccc(O)c12,Ki,[1],103 µM
same,inhibition,[2],29.8%
same,Activity,[3],Active
O=c1cc(-c2cccc(O)c2)oc2cc(O)ccc12,inhibition,[2],51.4%
O=c1cc(-c2ccccc2)oc2cc(O)ccc12,inhibition,[2],53.1%
"Seed linoleate 13S-lipoxygenase-1 (Glycine max), P08170 (protein) MFSAGHKIKGTVVLMPKNELEVNPDGSAVDNLNAFLGRSVSLQLISATKADAHGKGKVGKDTFLEGINTSLPTLGAGESAFNIHFEWDGSMGIPGAFYIKNYMQVEFFLKSLTLEAISNQGTIRFVCNSWVYNTKLYKSVRIFFANHTYVPSETPAPLVSYREEELKSLRGNGTGERKEYDRIYDYDVYNDLGNPDKSEKLARPVLGGSSTFPYPRRGRTGRGPTVTDPNTEKQGEVFYVPRDENLGHLKSKDALEIGTKSLSQIVQPAFESAFDLKSTPIEFHSFQDVHDLYEGGIKLPRDVISTIIPLPVIKELYRTDGQHILKFPQPHVVQVSQSAWMTDEEFAREMIAGVNPCVIRGLEEFPPKSNLDPAIYGDQSSKITADSLDLDGYTMDEALGSRRLFMLDYHDIFMPYVRQINQLNSAKTYATRTILFLREDGTLKPVAIELSLPHSAGDLSAAVSQVVLPAKEGVESTIWLLAKAYVIVNDSCYHQLMSHWLNTHAAMEPFVIATHRHLSVLHPIYKLLTPHYRNNMNINALARQSLINANGIIETTFLPSKYSVEMSSAVYKNWVFTDQALPADLIKRGVAIKDPSTPHGVRLLIEDYPYAADGLEIWAAIKTWVQEYVPLYYARDDDVKNDSELQHWWKEAVEKGHGDLKDKPWWPKLQTLEDLVEVCLIIIWIASALHAAVNFGQYPYGGLIMNRPTASRRLLPEKGTPEYEEMINNHEKAYLRTITSKLPTLISLSVIEILSTHASDEVYLGQRDNPHWTSDSKALQAFQKFGNKLKEIEEKLVRRNNDPSLQGNRLGPVQLPYTLLYPSSEEGLTFRGIPNSISI",Km,[4],190 µM
same,Km,[5],104 µM
same,Km,[6],191 µM
same,Km,[7],55 µM
same,Km,[8],129 µM
same,Vmax,[8],0.008 µM
same,Km,[9],191 µM
same,Km,[10],148 µM
same,Vmax,[10],0.009 µM
same,Km,[11],46.4 µM
same,Km,[12],61.3 µM
same,Km,[13],145 µM
same,Km,[14],191 µM
same,Km,[15],100 µM
same,Vmax,[15],0.006 µM
same,Km,[16],111 µM
same,Km,[17],97.4 µM
same,Km,[18],190 µM
same,Vmax,[18],0.012 µM
same,Km,[19],71 µM
same,Km,[20],105 µM
same,Km,[21],137 µM
